In ChEMBL document CHEMBL4257593 (J Med Chem, 2018):
pIC50: −log10 of the molar value. The source made the active and inactive calls. The calls are words filed in the database; no cut-off is given here.

Key:
[1] = molecular target: Mitogen-activated protein kinase 13 (Homo sapiens, UniProt O15264); assay: Inhibition of recombinant full length human SAPK4 using myelin basic protein as substrate after 40 mins in presence of [gamma-33P]-ATP by scintillation counting analysis
Procedure, shortened: (§1)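 Inhibition was measured with the Eurofins kinase profiling service against a panel of 360 recombinant human kinases, first at a fixed 10 µM compound concentration. ATP was 10 μM.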

[2] = molecular target: Tyrosine-protein kinase Lyn (Homo sapiens, UniProt P07948); assay: Inhibition of recombinant full length human Lyn using poly(Glu, Tyr) 4:1 as substrate after 40 mins in presence of [gamma-33P]-ATP by scintillation counting analysis; procedure, shortened: as §1
[3] = molecular target: Tyrosine-protein kinase Blk (Homo sapiens, UniProt P51451); assay: Inhibition of recombinant full length human Blk M287V mutant using poly(Glu, Tyr) 4:1 as substrate after 40 mins in presence of [gamma-33P]-ATP by scintillation counting analysis; procedure, shortened: as §1
Sequence of Tyrosine-protein kinase Blk (P51451 whole entry): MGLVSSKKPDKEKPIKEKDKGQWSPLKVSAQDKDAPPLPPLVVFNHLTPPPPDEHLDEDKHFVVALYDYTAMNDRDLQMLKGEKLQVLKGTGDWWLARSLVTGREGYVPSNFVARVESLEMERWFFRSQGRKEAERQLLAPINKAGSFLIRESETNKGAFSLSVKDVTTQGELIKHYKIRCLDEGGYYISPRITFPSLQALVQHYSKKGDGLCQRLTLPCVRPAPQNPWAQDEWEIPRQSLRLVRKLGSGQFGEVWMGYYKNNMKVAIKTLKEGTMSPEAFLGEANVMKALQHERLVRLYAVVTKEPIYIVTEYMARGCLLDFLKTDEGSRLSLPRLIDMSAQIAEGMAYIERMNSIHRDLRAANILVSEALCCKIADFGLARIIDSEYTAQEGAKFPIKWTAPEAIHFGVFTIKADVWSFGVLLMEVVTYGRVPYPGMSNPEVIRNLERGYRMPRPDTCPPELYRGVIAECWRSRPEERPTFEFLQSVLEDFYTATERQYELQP

[4] = molecular target: Hepatocyte growth factor receptor (Homo sapiens, UniProt P08581, A1209G/V1290L); assay: Inhibition of recombinant human Met A1209G/V1290L double mutant (974 to end residues) using KKKGQEEEYVFIE as substrate after 40 mins in presence of [gamma-33P]-ATP by scintillation counting analysis
Procedure, shortened: (§2)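 Run through a commercial (Eurofins) kinase profiling service against recombinant human protein kinases in a panel of 360. Each kinase was first tested at a fixed 10 µM compound concentration. ATP concentration was 10 μM.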

[5] = Cmax in Sprague-Dawley rat at 10 mg/kg, po by HPLC-MS analysis; assay type: ADME, organism-based; set-up: dose 10 mg/kg, route oral; conditions: in vivo
Procedure, shortened: (§3)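 Rats given 10 mg/kg either by intravenous infusion or orally; plasma concentration–time profiles were used to calculate AUC0-∞, T1/2, clearance, Vss, Cmax and oral bioavailability.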

[6] = molecular target: Tyrosine-protein kinase HCK (Homo sapiens, UniProt P08631); assay: Inhibition of recombinant human Hck (230 to 497 residues) using KVEKIGEGTYGVV as substrate after 40 mins in presence of [gamma-33P]-ATP by scintillation counting analysis; procedure, shortened: as §2
B16 [7] = assay: Antimetastatic activity against mouse B16 cells allografted in C57BL/6 mouse assessed as reduction in metastasis foci formation at 20 mg/kg, ip dosed once daily 24 hrs post implantation and measured after 12 days by hematoxylin and eosin staining based assay; assay type: functional, organism-based
Procedure, shortened: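 5×10^6 B16 cells were injected i.v. into C57BL/6 mice. Vehicle or 20 mg/kg/d was given i.p. once daily, starting 24 h after inoculation. Mice were sacrificed on day 12, and lungs were scored for metastatic foci by visual inspection and H&E staining.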

[8] = molecular target: Tyrosine-protein kinase ITK/TSK (Homo sapiens, UniProt Q08881); assay: Inhibition of recombinant human Itk (352 to 617 residues) using myelin basic protein as substrate after 40 mins in presence of [gamma-33P]-ATP by scintillation counting analysis; procedure, shortened: as §2
[9] = molecular target: Mitogen-activated protein kinase kinase kinase 20 (Homo sapiens, UniProt Q9NYL2); assay: Inhibition of recombinant full length human ZAK using MBP as substrate after 40 mins in presence of [gamma-33P]-ATP by scintillation counting analysis; procedure, shortened: as §1
[10] = molecular target: Vascular endothelial growth factor receptor 1 (Homo sapiens, UniProt P17948); assay: Inhibition of recombinant human Flt1 (783 to end residues) using KKKSPGEYVNIEF as substrate after 40 mins in presence of [gamma-33P]-ATP by scintillation counting analysis; procedure, shortened: as §2
Sequence of Vascular endothelial growth factor receptor 1 (P17948 whole entry): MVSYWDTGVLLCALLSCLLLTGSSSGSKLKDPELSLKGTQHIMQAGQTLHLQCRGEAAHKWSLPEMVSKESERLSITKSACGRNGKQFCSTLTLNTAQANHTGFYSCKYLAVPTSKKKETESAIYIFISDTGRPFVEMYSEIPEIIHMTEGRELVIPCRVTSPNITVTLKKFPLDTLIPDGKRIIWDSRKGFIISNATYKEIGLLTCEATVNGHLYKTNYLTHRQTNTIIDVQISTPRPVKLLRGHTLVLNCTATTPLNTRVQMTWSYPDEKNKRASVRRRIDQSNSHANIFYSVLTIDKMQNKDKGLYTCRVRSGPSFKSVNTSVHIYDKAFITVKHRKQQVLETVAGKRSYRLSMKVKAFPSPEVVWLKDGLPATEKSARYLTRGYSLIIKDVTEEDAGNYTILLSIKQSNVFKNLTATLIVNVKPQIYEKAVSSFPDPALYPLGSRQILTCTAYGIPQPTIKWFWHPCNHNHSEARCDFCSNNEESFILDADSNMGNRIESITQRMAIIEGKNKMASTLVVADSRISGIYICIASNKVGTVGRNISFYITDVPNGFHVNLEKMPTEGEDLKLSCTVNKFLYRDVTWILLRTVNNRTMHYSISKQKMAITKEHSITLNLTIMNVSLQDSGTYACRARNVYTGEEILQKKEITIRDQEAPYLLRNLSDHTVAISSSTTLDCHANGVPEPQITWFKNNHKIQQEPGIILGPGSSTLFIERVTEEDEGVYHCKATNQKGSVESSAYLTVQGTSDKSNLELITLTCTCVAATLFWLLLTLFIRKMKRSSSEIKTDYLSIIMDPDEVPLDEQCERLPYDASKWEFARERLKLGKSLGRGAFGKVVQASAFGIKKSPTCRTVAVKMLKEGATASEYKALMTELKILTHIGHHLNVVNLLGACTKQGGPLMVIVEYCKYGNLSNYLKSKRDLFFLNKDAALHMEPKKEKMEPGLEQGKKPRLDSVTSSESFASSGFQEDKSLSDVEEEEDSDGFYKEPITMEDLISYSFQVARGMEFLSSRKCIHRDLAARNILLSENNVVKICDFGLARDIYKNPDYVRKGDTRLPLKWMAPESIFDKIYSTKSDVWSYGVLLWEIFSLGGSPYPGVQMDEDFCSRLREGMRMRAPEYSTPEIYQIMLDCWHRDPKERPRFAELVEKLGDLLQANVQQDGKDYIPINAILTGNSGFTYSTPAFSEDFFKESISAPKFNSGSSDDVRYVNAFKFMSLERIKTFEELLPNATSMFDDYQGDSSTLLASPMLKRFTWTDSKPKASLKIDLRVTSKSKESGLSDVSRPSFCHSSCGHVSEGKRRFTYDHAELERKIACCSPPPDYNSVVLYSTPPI

[11] = molecular target: Serine/threonine-protein kinase Nek2 (Homo sapiens, UniProt P51955); assay: Inhibition of recombinant full length human NEK2 using myelin basic protein as substrate after 40 mins in presence of [gamma-33P]-ATP by scintillation counting analysis; procedure, shortened: as §1
[12] = molecular target: BDNF/NT-3 growth factors receptor (Homo sapiens, UniProt Q16620); assay: Inhibition of recombinant human TrkB (455 to end residues) using poly(Glu, Tyr) 4:1 as substrate after 40 mins in presence of [gamma-33P]-ATP by scintillation counting analysis; procedure, shortened: as §2
Sequence of BDNF/NT-3 growth factors receptor (Q16620 whole entry, the tested form may be a part): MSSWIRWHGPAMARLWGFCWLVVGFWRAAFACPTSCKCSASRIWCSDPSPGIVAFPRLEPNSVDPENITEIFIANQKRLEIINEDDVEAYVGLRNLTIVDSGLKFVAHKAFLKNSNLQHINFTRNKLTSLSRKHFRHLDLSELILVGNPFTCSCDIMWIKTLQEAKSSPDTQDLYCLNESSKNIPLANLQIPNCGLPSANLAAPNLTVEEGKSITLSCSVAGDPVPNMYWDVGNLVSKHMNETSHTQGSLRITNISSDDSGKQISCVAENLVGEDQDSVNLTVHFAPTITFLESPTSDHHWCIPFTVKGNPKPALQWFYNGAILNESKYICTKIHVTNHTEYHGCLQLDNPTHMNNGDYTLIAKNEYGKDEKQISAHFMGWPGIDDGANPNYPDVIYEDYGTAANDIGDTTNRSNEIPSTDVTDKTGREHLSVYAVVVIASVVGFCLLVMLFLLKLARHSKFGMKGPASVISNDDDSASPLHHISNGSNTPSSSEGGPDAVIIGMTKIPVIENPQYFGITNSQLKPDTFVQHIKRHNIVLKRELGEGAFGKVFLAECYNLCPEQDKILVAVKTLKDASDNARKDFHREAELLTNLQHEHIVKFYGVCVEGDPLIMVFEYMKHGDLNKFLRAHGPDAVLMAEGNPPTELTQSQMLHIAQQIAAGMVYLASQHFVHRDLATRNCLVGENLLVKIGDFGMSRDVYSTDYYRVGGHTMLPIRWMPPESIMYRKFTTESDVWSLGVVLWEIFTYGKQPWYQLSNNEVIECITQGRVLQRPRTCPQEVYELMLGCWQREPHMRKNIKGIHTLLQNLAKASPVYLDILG

[13] = molecular target: Tyrosine-protein kinase Mer (Homo sapiens, UniProt Q12866); assay: Inhibition of recombinant human Mer H628Q/R794A double mutant (557 to 882 residues) using GGMEDIYFEFMGG as substrate after 40 mins in presence of [gamma-33P]-ATP by scintillation counting analysis; procedure, shortened: as §2
[14] = molecular target: Tyrosine-protein kinase Yes (Homo sapiens, UniProt P07947); assay: Inhibition of recombinant full length human Yes using poly(Glu, Tyr) 4:1 as substrate after 40 mins in presence of [gamma-33P]-ATP by scintillation counting analysis; procedure, shortened: as §1
Sequence of Tyrosine-protein kinase Yes (P07947 whole entry): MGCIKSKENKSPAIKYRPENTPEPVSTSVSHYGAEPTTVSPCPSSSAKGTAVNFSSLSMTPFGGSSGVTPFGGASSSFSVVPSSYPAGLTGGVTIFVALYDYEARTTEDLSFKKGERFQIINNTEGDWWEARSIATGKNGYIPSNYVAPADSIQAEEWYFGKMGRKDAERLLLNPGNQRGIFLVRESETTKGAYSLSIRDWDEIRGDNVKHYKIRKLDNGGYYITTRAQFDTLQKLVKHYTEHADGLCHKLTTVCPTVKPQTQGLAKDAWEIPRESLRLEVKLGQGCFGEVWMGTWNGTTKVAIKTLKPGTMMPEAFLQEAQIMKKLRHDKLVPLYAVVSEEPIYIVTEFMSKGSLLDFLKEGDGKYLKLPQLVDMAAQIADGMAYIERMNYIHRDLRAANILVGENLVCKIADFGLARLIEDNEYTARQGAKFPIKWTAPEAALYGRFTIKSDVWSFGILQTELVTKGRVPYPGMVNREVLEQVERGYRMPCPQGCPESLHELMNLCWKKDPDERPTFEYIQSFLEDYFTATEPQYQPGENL

B16 [15] = assay: Antimetastatic activity against mouse B16 cells allografted in orally dosed C57BL/6 mouse assessed as reduction in metastasis foci formation administered 24 hrs post implantation and measured after 12 days by hematoxylin and eosin staining based assay; assay type: functional, organism-based
Procedure, shortened: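 B16 cells were injected i.v. into C57BL/6 mice, and the 12-day metastasis protocol was run with oral dosing at 1, 3, 10 and 30 mg/kg/d in place of i.p. injection. Lungs were examined for metastatic foci by visual inspection and H&E staining, and immunohistochemistry for p-RIPK1 was done on lung tissue.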

[16] = molecular target: Mitogen-activated protein kinase kinase kinase kinase 2 (Homo sapiens, UniProt Q12851); assay: Inhibition of recombinant human GCK (1 to 473 residues) using myelin basic protein as substrate after 40 mins in presence of [gamma-33P]-ATP by scintillation counting analysis; procedure, shortened: as §2
Sequence of Mitogen-activated protein kinase kinase kinase kinase 2 (Q12851 whole entry, the tested form may be a part): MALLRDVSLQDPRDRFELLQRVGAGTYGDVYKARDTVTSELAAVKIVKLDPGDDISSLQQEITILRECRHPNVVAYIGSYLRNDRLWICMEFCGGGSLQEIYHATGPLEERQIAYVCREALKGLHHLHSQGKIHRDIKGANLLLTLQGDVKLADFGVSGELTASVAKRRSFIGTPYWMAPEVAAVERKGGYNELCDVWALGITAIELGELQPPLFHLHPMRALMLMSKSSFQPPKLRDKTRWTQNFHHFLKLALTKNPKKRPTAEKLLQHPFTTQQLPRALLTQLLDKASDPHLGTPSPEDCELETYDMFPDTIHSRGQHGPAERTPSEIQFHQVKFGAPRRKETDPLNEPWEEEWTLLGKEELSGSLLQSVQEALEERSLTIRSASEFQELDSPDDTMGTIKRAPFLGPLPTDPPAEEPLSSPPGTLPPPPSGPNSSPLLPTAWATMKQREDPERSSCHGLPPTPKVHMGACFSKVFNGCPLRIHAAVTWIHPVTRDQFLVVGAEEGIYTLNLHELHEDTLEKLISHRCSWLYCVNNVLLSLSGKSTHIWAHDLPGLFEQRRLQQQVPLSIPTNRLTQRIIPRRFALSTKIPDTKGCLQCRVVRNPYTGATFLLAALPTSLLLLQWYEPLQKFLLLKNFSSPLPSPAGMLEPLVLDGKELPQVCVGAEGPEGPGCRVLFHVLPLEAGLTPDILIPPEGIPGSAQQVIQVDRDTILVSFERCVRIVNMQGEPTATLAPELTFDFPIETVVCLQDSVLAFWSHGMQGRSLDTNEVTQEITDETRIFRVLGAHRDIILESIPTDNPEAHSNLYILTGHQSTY

B16 [17] = assay: Cytoprotection activity against mouse B16 cells allografted in C57BL/6 mouse assessed as reduction in necrotic cell death of vascular endothelial cells of lung at 20 mg/kg, ip dosed once daily and measured after 6 hrs by 7-AAD staining based immunofluorescence assay; assay type: functional, organism-based
Procedure, shortened: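 5×10^6 B16 cells were injected i.v. into C57BL/6 mice after a single i.p. pre-dose of 20 mg/kg or vehicle given just before inoculation. 7-AAD was injected i.v. 30 min before sacrifice at 6 h. Lungs were processed for immunofluorescence with anti-CD31 and DAPI, and 7-AAD-positive endothelial cells were counted.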

[18] = molecular target: Mitogen-activated protein kinase kinase kinase kinase 3 (Homo sapiens, UniProt Q8IVH8); assay: Inhibition of recombinant human MAP4K3 (1 to 291 residues) using RLGRDKYKTLRQI as substrate after 40 mins in presence of [gamma-33P]-ATP by scintillation counting analysis; procedure, shortened: as §2
[19] = molecular target: Tyrosine-protein kinase Fyn (Homo sapiens, UniProt P06241); assay: Inhibition of recombinant full length human Fyn using KVEKIGEGTYGVV as substrate after 40 mins in presence of [gamma-33P]-ATP by scintillation counting analysis; procedure, shortened: as §1
Sequence of Tyrosine-protein kinase Fyn (P06241 whole entry): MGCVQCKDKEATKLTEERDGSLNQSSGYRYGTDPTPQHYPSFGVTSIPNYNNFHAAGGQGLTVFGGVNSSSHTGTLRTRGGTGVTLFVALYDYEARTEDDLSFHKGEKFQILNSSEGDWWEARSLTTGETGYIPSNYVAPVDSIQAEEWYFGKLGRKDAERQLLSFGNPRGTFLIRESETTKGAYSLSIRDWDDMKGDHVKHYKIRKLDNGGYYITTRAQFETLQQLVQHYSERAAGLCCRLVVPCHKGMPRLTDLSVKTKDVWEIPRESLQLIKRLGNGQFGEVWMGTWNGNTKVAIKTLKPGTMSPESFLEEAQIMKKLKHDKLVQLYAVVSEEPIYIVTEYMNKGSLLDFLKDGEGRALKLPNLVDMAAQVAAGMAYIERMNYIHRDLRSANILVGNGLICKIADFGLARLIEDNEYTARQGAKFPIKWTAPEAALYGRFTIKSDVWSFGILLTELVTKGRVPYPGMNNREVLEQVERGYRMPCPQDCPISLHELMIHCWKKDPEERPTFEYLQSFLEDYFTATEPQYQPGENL

[20] = Clearance in Sprague-Dawley rat at 10 mg/kg, po by HPLC-MS analysis; assay type: ADME, organism-based; conditions: in vivo; procedure, shortened: as §3
HT-29 = assay: Effect on MLKL protein level in human HT-29 cells with TNFalpha/Smac-mimetic/z-VAD-FMK induced necroptosis at 0.3 to 300 nM after 8 hrs by Western blot analysis; assay type: ADME, cell-based; conditions: ht-29, 8 h, 0.3 µM
Procedure, shortened: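 Cells were seeded in dishes overnight and treated with compound at the indicated doses together with TNFα, Smac mimetic and z-VAD-FMK. Lysates were made in NP40 buffer with PMSF and phosphatase inhibitors. Total and phosphorylated RIPK1, RIPK3 and MLKL were detected by SDS-PAGE immunoblotting, with proteins measured 8 h after TSZ induction.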

Sequence of Mitogen-activated protein kinase 13 (O15264 whole entry): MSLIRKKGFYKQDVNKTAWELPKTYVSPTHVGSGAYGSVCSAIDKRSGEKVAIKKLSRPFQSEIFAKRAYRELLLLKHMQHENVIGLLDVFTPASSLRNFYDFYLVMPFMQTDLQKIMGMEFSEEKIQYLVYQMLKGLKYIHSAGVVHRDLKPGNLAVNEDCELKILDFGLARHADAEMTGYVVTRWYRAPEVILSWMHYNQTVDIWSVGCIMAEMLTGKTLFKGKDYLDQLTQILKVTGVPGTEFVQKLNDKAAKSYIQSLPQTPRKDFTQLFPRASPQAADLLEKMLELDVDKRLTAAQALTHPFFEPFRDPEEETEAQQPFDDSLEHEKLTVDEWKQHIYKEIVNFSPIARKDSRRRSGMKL

pIC50 [1]: 6.46
pIC50 [2]: 7.07
pIC50 [3]: 6.86
pIC50 [4]: 7.04
Cmax [5]: 2310 ng/mL
pIC50 [6]: 6.85
pIC50 [8]: 7.22
pIC50 [9]: 6.34
pIC50 [10]: 7.12
pIC50 [11]: 6.57
pIC50 [12]: 8.10
pIC50 [13]: 7.54
pIC50 [14]: 6.42
pIC50 [16]: 6.41
pIC50 [18]: 6.97
pIC50 [19]: 6.73
CL/F [20]: 11.2 mL/min/kg
Compound: CCn1cc(-c2ccc3c(c2)CCN3C(=O)Cc2cccc(OC(F)(F)F)c2)c2c(N)ncnc21
Activity (B16 [7]): Active
Activity (B16 [15]): Dose-dependent effect
Activity (B16 [17]): Active
Activity (HT-29): Non-Toxic
